Source: PubChem BioAssay (Broad Institute)
Cneo AK release – causes C. neoformans cell lysis; adenylate kinase release luminescence, 4 h; normalised: neutral wells 0, clomiphene wells 100; lysis activity, % at 15 µM; 0.2% of 360,000 active; AID 651654;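 active means mean lysis activity across replicates of at least 80%, whatever share of replicates individually reach that level; inactive means mean lysis activity below 80%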
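Schedule: static 4 h at 37 °C with compound, 1 h detection; system: C. neoformans cells; benchmarks: Clomiphene as positive control; buffer or medium: fresh YPD medium; measure: luminescence rise reflecting yeast cell lysis; measured by: luminescent adenylate kinase detection reagent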
S100A4 MyoIIA – inhibitors of human S100A4 binding to myosin IIA peptide; P26447; S100A4/TAMRA-MyoIIA peptide fluorescence polarization; inhibition, % at 10.7 µM; 0.14% of 360,000 active; AID 652163;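 active means mean inhibition of at least 70% across replicates, with every replicate also reaching that level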
Target sequence (P26447 whole entry, looked up): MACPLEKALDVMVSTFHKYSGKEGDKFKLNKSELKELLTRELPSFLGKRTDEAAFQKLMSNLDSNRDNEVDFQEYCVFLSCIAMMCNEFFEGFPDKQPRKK
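Compound dosing: one dose per compound; test system: human S100A4 monomer with TAMRA-labelled myosin IIA peptide; probe or stimulus: TAMRA-labelled myosin IIA heavy-chain peptide probe, 5 nM; medium: HEPES buffer with Ca2+, pH 7.2; schedule: 5 min incubation before reading; benchmarks: neutral control DMSO, positive control TFP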
Statin myotox sup – suppressors of simvastatin-induced myotoxicity in C2C12 myotubes; 0.78% of 330,000 active; ATP luminescence, 48 h; scaled: DMSO 0, geranylgeraniol control 100; rescue of ATP level, % at 7.49 µM; AID 602340;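 active means mean ATP rescue above about 67%, or every replicate alone reaching that limit, limit read from the data, passing the limit was not always enough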;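 further: myotubes were challenged with 10 µM simvastatin during compound exposure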
Ecoli rRNA inh – inhibitors of bacterial rRNA selective over humanized ribosomes; 1.6% of 350,000 active; E. coli WT GFP vs humanized-ribosome RFP mutants, fluorescence, 24 h; stronger effect = lower value; DMSO median 0, no signal -100; AID 720706; GFP signal change (wild-type ribosome), % (no concentration beside the values);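 active means significant combined selectivity score with lowered wild-type GFP, culture density cut under 30%, mutant RFP and density less affected; inactive means any of these conditions unmet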
PGC1a acetyl inh – modulators of PGC1a acetylation; 0.17% of 350,000 active; U2OS PGC1a acetylation, AlphaScreen anti-acetyl-lysine; with virally co-expressed GCN5 acetyltransferase; AID 651687; inhibition, % at 15.6 µM;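 active means every replicate shows inhibition of at least 40%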;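 further: 0% = neutral control wells and 100% = positive control wells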
SIRT5 inh – sirtuin-5 (human) deacylase inhibition. Q9NXA8. Purified SirT5, succinyl-peptide AMC, trypsin-coupled fluorescence. inhibition, % at 15 µM. 1.1% of 330,000 active; in the data active means inhibition above about 15%
Target sequence (Q9NXA8 whole entry, looked up): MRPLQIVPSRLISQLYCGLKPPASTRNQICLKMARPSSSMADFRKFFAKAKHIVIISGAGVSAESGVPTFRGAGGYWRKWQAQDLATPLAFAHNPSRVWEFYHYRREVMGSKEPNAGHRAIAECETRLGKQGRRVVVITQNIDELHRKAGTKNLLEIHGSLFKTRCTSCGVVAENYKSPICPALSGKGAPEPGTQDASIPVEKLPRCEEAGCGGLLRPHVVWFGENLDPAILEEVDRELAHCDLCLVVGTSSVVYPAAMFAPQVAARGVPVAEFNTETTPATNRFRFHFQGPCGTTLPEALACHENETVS
Starred values were filed as active, the others as inactive; ? = inconclusive; . = no result given; ! = a repeat was not active. Compounds with a hit are over-represented: about 3% of the library has one in this group of screens.

SMILES	Cneo AK release	S100A4 MyoIIA	Statin myotox sup	Ecoli rRNA inh	PGC1a acetyl inh	SIRT5 inh
Cc1ccccc1Nc1c(-c2ccccn2)nc2ccccn12	11	0	11	-54*	3	-2
CCOC(=O)c1cccc(OC(=O)CCNC(=O)c2ccc(Cl)cc2)c1	0	0	23	-28*	.	-2
COc1ccc2nc3cc(Cl)ccc3c(Nc3cc(C(C)C)c(O)cc3C)c2c1	-15	0	-74	-54	.	-4
COC(=O)c1cccc(NC(=S)Nc2ccccc2Cl)c1	-1	2	4	-2	0	1
CCN1C(=O)[C@H]2[C@@H](c3ccc(-c4ccc(Cl)c(Cl)c4)c(OC)c3)N[C@@](C)(C(=O)OC)[C@H]2C1=O	-3	0	-10	0	5	.
O=C(Cc1c(Cl)cccc1Cl)Nc1cccnc1	.	1	.	4	.	0
Cc1ccc(NC(=S)NNc2ccc([N+](=O)[O-])cc2S(=O)(=O)Nc2ccccc2C(=O)O)cc1C	1	.	.	.	6	.
C[C@H]1CN([C@@H](C)CO)C(=O)c2cc(C#CC(C)(C)O)cnc2O[C@@H]1CN(C)C(=O)C1CCC1	-1	11	3	9	101*	-2
O=C(N[C@@H]1CC[C@@H](CCn2cc(-c3ccccn3)nn2)O[C@H]1CO)c1ccc(F)cc1	-4	-3	12	1	2	4
O=C(O)CSc1c(-c2ccccc2)c2cc(Cl)ccc2[nH]c1=O	.	-8	.	-28*	.	1
C/C(=N\NC(N)=S)c1cc(-c2ccccc2)c(-c2ccccc2)s1	19	0	108*	-1	.	-1
Cc1ccc(-n2[nH]c(C)c(C=Nc3cc(C)ccn3)c2=O)cc1	0	.	89*	.	4	.
COc1ccc(S(=O)(=O)Nc2ccc3c(c2)C(=O)N([C@H](C)CO)C[C@@H](C)[C@@H](CN(C)S(=O)(=O)c2ccc(F)cc2)OCCCC[C@H](C)O3)cc1	-1	-6	141*	-2	13	10
CCCNC(=O)c1ccc(N2CCC3(CC2)CC(c2cccc(Br)c2)=NO3)c(NC(=O)c2ccccc2)c1	-1	1	.	7	-4	.
Cc1ccc(C)c(N2CCN(C(=O)c3cccn4c(=O)c5sccc5nc34)CC2)c1	.	-1	7	-14	-1	19*
C[C@H]1CN([C@@H](C)CO)C(=O)Cc2cc(NS(=O)(=O)c3ccc(Cl)cc3)ccc2O[C@@H]1CN(C)Cc1ccc(Oc2ccccc2)cc1	-14	-50	21	0	12	17*
COCC(=O)N1[C@H](C#N)[C@@H](c2ccccc2-c2cccc(F)c2)[C@H]1CO	.	-30	.	-3	11	-2
CCN(CC)CCCNC(=S)N1CCN(c2nc(-c3ccccc3)cs2)CC1	0	22	3	-22*	-1	-6
CCc1nc2ccccc2n1CCc1ccccc1	.	-12	.	-24*	2	-5
CC(NC(=O)C1CCCC1)C1CC2CCC1C2 (stereo not drawn)	.	-2	.	0	.	-3
CN(C)C(=O)[C@@H]1[C@@H](CO)[C@@H]2Cn3c(cccc3=O)[C@@H]2N1CC1CCCC1	-3	.	-4	5	-3	0
COCCN(C[C@H]1[C@H](c2ccccc2)[C@@H](CO)N1C(=O)C1CC1)C(C)=O	2	3	-8	-1	-1	0
O=C(C[C@@H]1C=C[C@@H](NS(=O)(=O)c2cccc(F)c2)[C@@H](CO)O1)NCc1ccc2c(c1)OCO2	3	83*	1	-4	-6	4
COCCNC(=O)C[C@H]1C[C@@H]2c3cc(NC(=O)Nc4ccccc4F)ccc3O[C@@H]2[C@@H](CO)O1	1	.	1	-1	6	.
CC(C)NC(=O)Nc1ccc2c(c1)C(=O)N([C@H](C)CO)C[C@@H](C)[C@H](CN(C)S(=O)(=O)c1ccccc1)OCCCC[C@@H](C)O2	0	121*	.	-2	?	5
SMILES	Cneo AK release	S100A4 MyoIIA	Statin myotox sup	Ecoli rRNA inh	PGC1a acetyl inh	SIRT5 inh
C[C@@H]1CN([C@H](C)CO)C(=O)c2cc(NC(=O)Cn3cnnn3)ccc2O[C@@H]1CN(C)Cc1ccc(C(=O)Nc2ccccc2N)cc1	4	3	105*	-1	3	1
COc1ccc(C(=O)COC(=O)c2ccc(OC)c(OC)c2)cc1OC	0	1	.	0	8	-3
CCCNC(=O)[C@H]1[C@H](CO)[C@H]2Cn3c(ccc(-c4ccc(OC)cc4)c3=O)[C@H]2N1CCC	-2	17	-15	-3	.	16*
COC(=O)c1cc(C)sc1NC(=O)C1CC(=O)NN1Cc1ccccc1 (stereo not drawn)	.	-1	.	-32*	.	-1
COc1ccc(-c2ccc3c(c2)[C@H]2[C@H](CCN2C(=O)c2ccccc2F)[C@H](CO)N3C)cc1	-5	.	25	-4	-18	.
CNC[C@H]1Oc2c(NC(=O)c3ccc(-c4nccs4)cc3)cccc2C(=O)N([C@H](C)CO)C[C@H]1C	-2	-24	-7	2	6	28*
CC(=O)N(C)C[C@@H]1Oc2ncc(C#Cc3cccc(F)c3)cc2C(=O)N([C@H](C)CO)C[C@H]1C	-3	20	8	2	-7	21*
CCCN1C[C@@H](C)[C@@H](OC)CN(C)C(=O)c2ccc(NS(=O)(=O)c3ccccc3)cc2OC[C@@H]1C	0	11	3	-1	6	0
Cc1ccc(S(=O)(=O)Nc2ccc3c(c2)CC(=O)N([C@@H](C)CO)C[C@H](C)[C@H](CN(C)Cc2ccc(C(F)(F)F)cc2)O3)cc1	.	.	30	-1	-6	.
CC(C)CC#Cc1ccc2c(c1)O[C@@H](CN(C)Cc1ccncc1)[C@@H](C)CN([C@@H](C)CO)S2(=O)=O	-5	5	-16	-17	-4	10
CCCc1cc(=O)[nH]c(SCC(=O)Nc2ccccc2C#N)n1	0	.	98*	.	-2	.
C[C@@H]1CN([C@@H](C)CO)C(=O)c2cc(NC(=O)c3ccccc3)ccc2O[C@@H](C)CCCCO[C@H]1CN(C)C(=O)NC1CCCCC1	-4	.	.	1	4	.
O=c1cc(-c2ccco2)oc2c1ccc1ccccc12	0	.	103*	.	11	.
O=C(COc1ccc(Br)cc1)NNC(=O)c1cc(S(=O)(=O)N2CCOCC2)ccc1Cl	-1	-4	3	-19*	.	-2
Cc1noc(C)c1S(=O)(=O)N(C)C[C@H]1Oc2ccc(NC(=O)CCC(F)(F)F)cc2CC(=O)N([C@H](C)CO)C[C@@H]1C	2	6	20	1	3	-1
CC(=O)N1CC2(C1)[C@H](c1ccc(-c3ccc(C#N)cc3)cc1)[C@@H](CO)N2CCC(F)(F)F	.	-10	.	-4	.	1
CC(=O)N(C)C[C@@H]1Oc2ncccc2C(=O)N(C)C[C@H]1C	.	.	.	1	.	.
O=C1NC(=O)/C(=C/c2cccc3ccccc23)S1	-2	23	-10	-44	-6	7
C[C@@]12C(=O)Nc3ccc(Cl)cc3C(=O)N1[C@H]1c3cc(Cl)ccc3OC[C@@H]1[C@@H]2c1ccccc1	0	2	-51	0	13	.
Cc1noc(C)c1NC(=O)Nc1ccc2c(c1)C(=O)N([C@@H](C)CO)C[C@@H](C)[C@@H](CN(C)C)OCCCC[C@H](C)O2	-6	3	24	2	12	-3
CCCNC(=O)N1C[C@H](O)COC[C@@H]2O[C@H](CC(=O)N3CCOCC3)CC[C@H]21	1	-12	-13	1	4	1
O=C(C[C@@H]1C[C@H]2c3cc(NC(=O)Cc4ccncc4)ccc3O[C@H]2[C@@H](CO)O1)NCc1ccc2c(c1)OCO2	0	31	-12	2	0	-1
